What was measured:
[1] = biological target: Albumin (Homo sapiens, UniProt P02768); assay: Binding affinity to human serum albumin after 3 hrs by LC-MS/MS analysis; set-up: concentration or dose not given beside the values
Procedure, shortened: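 HSA was coupled to NHS-activated Sepharose (6–7 mg HSA/mL wet resin); an inactivated albumin-free resin served as control. Peptide (100 µg/mL in PBS) was incubated with each resin for 3 h at 25 °C. After centrifugation, unbound peptide in the supernatant was quantified by LC-MS/MS.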

[2] = biological target: Glucagon-like peptide 1 receptor (Homo sapiens, UniProt P43220); assay: Agonist activity at recombinant human GLP1 receptor expressed in HEK293 cells assessed as cAMP accumulation by TR-FRET assay; assay type: functional, cell-based
Chain of Glucagon-like peptide 1 receptor (P43220 whole entry): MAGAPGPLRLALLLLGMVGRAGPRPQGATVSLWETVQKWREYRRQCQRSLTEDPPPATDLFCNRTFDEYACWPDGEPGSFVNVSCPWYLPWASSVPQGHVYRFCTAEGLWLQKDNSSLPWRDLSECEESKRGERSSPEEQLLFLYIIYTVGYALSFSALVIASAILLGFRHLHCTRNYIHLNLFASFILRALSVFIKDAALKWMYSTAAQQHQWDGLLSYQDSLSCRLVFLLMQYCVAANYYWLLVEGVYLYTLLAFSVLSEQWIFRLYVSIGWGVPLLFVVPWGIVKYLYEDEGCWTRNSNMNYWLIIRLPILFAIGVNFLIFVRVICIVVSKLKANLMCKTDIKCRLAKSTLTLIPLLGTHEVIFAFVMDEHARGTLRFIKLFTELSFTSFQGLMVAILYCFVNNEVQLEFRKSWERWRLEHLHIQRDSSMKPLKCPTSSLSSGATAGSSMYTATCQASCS

Chain of Albumin (P02768 whole entry): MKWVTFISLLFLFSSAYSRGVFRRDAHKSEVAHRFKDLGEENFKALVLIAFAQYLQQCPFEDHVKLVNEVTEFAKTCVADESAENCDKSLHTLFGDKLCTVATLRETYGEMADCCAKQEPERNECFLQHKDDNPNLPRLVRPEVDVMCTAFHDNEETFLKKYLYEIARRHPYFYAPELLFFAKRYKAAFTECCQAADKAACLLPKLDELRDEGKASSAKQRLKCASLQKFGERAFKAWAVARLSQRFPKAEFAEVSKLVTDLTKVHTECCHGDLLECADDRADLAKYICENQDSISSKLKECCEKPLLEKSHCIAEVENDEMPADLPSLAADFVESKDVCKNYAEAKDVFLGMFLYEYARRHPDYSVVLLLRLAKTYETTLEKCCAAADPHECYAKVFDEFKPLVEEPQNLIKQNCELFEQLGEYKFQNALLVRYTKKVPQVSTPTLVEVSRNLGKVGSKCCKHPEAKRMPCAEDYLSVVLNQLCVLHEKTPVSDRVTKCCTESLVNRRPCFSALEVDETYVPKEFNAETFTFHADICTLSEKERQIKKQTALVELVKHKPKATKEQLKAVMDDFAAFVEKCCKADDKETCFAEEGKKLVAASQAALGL

CC[C@H](C)[C@H](NC(=O)[C@H](Cc1ccccc1)NC(=O)[C@H](CCC(=O)O)NC(=O)[C@H](CCCCN)NC(=O)[C@H](C)NC(=O)[C@H](C)NC(=O)[C@H](CCC(N)=O)NC(=O)CNC(=O)[C@H](CCC(=O)O)NC(=O)[C@H](CC(C)C)NC(=O)[C@H](Cc1ccc(O)cc1)NC(=O)[C@H](CO)NC(=O)[C@H](CSC1CC(=O)N(CCCCCC(=O)O)C1=O)NC(=O)[C@@H](NC(=O)[C@H](CC(=O)O)NC(=O)[C@H](CO)NC(=O)[C@@H](NC(=O)[C@H](Cc1ccccc1)NC(=O)[C@@H](NC(=O)CNC(=O)[C@H](CCC(=O)O)NC(=O)CNC(=O)[C@@H](N)Cc1cnc[nH]1)[C@@H](C)O)[C@@H](C)O)C(C)C)C(=O)N[C@@H](C)C(=O)N[C@@H](Cc1c[nH]c2ccccc12)C(=O)N[C@@H](CC(C)C)C(=O)N[C@H](C(=O)N[C@@H](CCCCN)C(=O)NCC(=O)N[C@@H](CCCNC(=N)N)C(N)=O)C(C)C (stereo partly drawn)
Activity [1]: 37.4% | EC50 [2]: 0.0143 nM

CC[C@H](C)[C@H](NC(=O)[C@H](Cc1ccccc1)NC(=O)[C@H](CCC(=O)O)NC(=O)[C@H](CCCCN)NC(=O)[C@H](C)NC(=O)[C@H](C)NC(=O)[C@H](CCC(N)=O)NC(=O)CNC(=O)[C@H](CCC(=O)O)NC(=O)[C@H](CC(C)C)NC(=O)[C@H](Cc1ccc(O)cc1)NC(=O)[C@H](CO)NC(=O)[C@H](CO)NC(=O)[C@@H](NC(=O)[C@H](CC(=O)O)NC(=O)[C@H](CO)NC(=O)[C@@H](NC(=O)[C@H](Cc1ccccc1)NC(=O)[C@@H](NC(=O)CNC(=O)[C@H](CCC(=O)O)NC(=O)CNC(=O)[C@@H](N)Cc1cnc[nH]1)[C@@H](C)O)[C@@H](C)O)C(C)C)C(=O)N[C@@H](C)C(=O)N[C@@H](Cc1c[nH]c2ccccc12)C(=O)N[C@@H](CC(C)C)C(=O)N[C@H](C(=O)N[C@@H](CCCCN)C(=O)NCC(=O)N[C@@H](CCCNC(=N)N)C(=O)N[C@@H](CSC1CC(=O)N(CCCCCC(=O)O)C1=O)C(N)=O)C(C)C (stereo partly drawn)
Activity [1]: 34.1% | EC50 [2]: 0.0093 nM

CC[C@H](C)[C@H](NC(=O)[C@H](Cc1ccccc1)NC(=O)[C@H](CCC(=O)O)NC(=O)[C@H](CCCCN)NC(=O)[C@H](C)NC(=O)[C@H](C)NC(=O)[C@H](CCC(N)=O)NC(=O)CNC(=O)[C@H](CCC(=O)O)NC(=O)[C@H](CC(C)C)NC(=O)[C@H](Cc1ccc(O)cc1)NC(=O)[C@H](CO)NC(=O)[C@H](CSC1CC(=O)N(CCCCCCCCCCCC(=O)O)C1=O)NC(=O)[C@@H](NC(=O)[C@H](CC(=O)O)NC(=O)[C@H](CO)NC(=O)[C@@H](NC(=O)[C@H](Cc1ccccc1)NC(=O)[C@@H](NC(=O)CNC(=O)[C@H](CCC(=O)O)NC(=O)CNC(=O)[C@@H](N)Cc1cnc[nH]1)[C@@H](C)O)[C@@H](C)O)C(C)C)C(=O)N[C@@H](C)C(=O)N[C@@H](Cc1c[nH]c2ccccc12)C(=O)N[C@@H](CC(C)C)C(=O)N[C@H](C(=O)N[C@@H](CCCCN)C(=O)NCC(=O)N[C@@H](CCCNC(=N)N)C(N)=O)C(C)C (stereo partly drawn)
Activity [1]: 65.1% | EC50 [2]: 0.0263 nM

CC[C@H](C)[C@H](NC(=O)[C@H](Cc1ccccc1)NC(=O)[C@H](CCC(=O)O)NC(=O)[C@H](CCCCN)NC(=O)[C@H](C)NC(=O)[C@H](C)NC(=O)[C@H](CCC(N)=O)NC(=O)CNC(=O)[C@H](CCC(=O)O)NC(=O)[C@H](CC(C)C)NC(=O)[C@H](Cc1ccc(O)cc1)NC(=O)[C@H](CO)NC(=O)[C@H](CSC1CC(=O)N(CCC(=O)O)C1=O)NC(=O)[C@@H](NC(=O)[C@H](CC(=O)O)NC(=O)[C@H](CO)NC(=O)[C@@H](NC(=O)[C@H](Cc1ccccc1)NC(=O)[C@@H](NC(=O)CNC(=O)[C@H](CCC(=O)O)NC(=O)CNC(=O)[C@@H](N)Cc1cnc[nH]1)[C@@H](C)O)[C@@H](C)O)C(C)C)C(=O)N[C@@H](C)C(=O)N[C@@H](Cc1c[nH]c2ccccc12)C(=O)N[C@@H](CC(C)C)C(=O)N[C@H](C(=O)N[C@@H](CCCCN)C(=O)NCC(=O)N[C@@H](CCCNC(=N)N)C(N)=O)C(C)C (stereo partly drawn)
Activity [1]: 28.5% | EC50 [2]: 0.0056 nM
